IC50 data for 11 compounds are collected here from ChEMBL document CHEMBL1135657, “Novel dual inhibitors of AChE and MAO derived from hydroxy aminoindan and phenethylamine as potential treatment for Alzheimer's disease” (J Med Chem, 2002).

Test [1] deals with T1, Amine oxidase [flavin-containing] A (Rattus norvegicus, UniProt P21396).
T1 sequence (P21396 whole entry): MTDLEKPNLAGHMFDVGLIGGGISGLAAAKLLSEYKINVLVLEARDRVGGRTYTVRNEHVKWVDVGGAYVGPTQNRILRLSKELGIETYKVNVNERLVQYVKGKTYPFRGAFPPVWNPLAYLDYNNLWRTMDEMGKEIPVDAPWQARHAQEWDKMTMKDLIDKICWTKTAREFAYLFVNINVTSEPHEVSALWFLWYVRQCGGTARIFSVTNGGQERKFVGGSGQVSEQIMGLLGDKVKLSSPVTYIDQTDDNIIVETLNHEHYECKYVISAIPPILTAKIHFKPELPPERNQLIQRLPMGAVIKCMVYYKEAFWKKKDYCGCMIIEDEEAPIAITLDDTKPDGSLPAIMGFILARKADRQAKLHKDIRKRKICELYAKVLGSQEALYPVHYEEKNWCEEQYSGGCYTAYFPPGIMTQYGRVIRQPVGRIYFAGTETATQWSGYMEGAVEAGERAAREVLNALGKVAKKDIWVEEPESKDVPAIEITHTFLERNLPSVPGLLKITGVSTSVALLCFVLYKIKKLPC
As to the kind of experiment: In vitro inhibitory concentration against Monoamine oxidase A of rat brain homogenates; value ranges from 4.7-16.8. Type of test: tissue-based.

For test [2], the target named is T2, Amine oxidase [flavin-containing] B (Rattus norvegicus, UniProt P19643).
T2 sequence (P19643 whole entry): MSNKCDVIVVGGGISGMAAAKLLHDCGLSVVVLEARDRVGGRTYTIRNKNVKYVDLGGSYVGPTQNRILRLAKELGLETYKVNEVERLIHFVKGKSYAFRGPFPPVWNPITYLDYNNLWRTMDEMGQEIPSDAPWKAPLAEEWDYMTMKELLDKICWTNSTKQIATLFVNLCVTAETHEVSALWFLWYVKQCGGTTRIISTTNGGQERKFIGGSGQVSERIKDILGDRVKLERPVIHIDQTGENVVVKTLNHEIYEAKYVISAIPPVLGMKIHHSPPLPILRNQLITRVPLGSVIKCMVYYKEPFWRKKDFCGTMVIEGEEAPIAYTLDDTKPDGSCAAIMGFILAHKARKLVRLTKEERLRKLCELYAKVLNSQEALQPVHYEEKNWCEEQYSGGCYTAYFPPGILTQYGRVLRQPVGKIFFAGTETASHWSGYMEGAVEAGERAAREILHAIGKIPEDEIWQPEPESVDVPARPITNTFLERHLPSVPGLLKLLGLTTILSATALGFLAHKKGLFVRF
As to the kind of experiment: In vitro inhibitory concentration against Monoamine oxidase B of rat brain homogenates; value ranges from 2.8-8.3. It is filed as tissue-based.

The target in test [3] is T2, Amine oxidase [flavin-containing] B. As to the kind of experiment: In vitro inhibitory concentration against Monoamine oxidase B of rat brain homogenates; value ranges from 22-530. Type of test: tissue-based.
The target in test [4] is T1, Amine oxidase [flavin-containing] A. As to the kind of experiment: In vitro inhibitory concentration against Monoamine oxidase A of rat brain homogenates; value ranges from 14-340. It is filed as tissue-based.
Test [5] addresses T2, Amine oxidase [flavin-containing] B. As to the kind of experiment: In vitro inhibitory concentration against Monoamine oxidase B of rat brain homogenates; value ranges from 1.5-5.2. It is filed as tissue-based.
In test [6] the target is T3, Acetylcholinesterase (Homo sapiens, UniProt P22303). As to the kind of experiment: In vitro inhibitory concentration against purified Acetylcholinesterase of human erythrocytes; value ranges from 0.79-0.93.
The target of test [7] is T1, Amine oxidase [flavin-containing] A. As to the kind of experiment: In vitro inhibitory concentration against Monoamine oxidase A of rat brain homogenates; value ranges from 0.1-0.9. It is filed as tissue-based.
Test [8] has the same target. The test can be described thus: In vitro inhibitory concentration against Monoamine oxidase A of rat brain homogenates; value ranges from 0.8-3.7. It is filed as tissue-based.
Test [9] concerns the target T4, Butyrylcholinesterase (Equus caballus, UniProt Q9N1N9). As to the kind of experiment: In vitro inhibitory concentration against Butyrylcholinesterase of horse serum; value ranges from 0.45-1.08. In a few lines: (§1)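 Ellman assay followed, with 200 µM butyrylthiocholine as substrate. Runs were in triplicate with four-point dose-response curves. IC50 and fiducial limits came from log concentration versus % inhibition.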

Test [10] has as its target T2, Amine oxidase [flavin-containing] B. The test can be described thus: In vitro inhibitory concentration against Monoamine oxidase B of rat brain homogenates; value ranges from 0.11-0.57. It is filed as tissue-based. In outline:
(§2)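 Rat brain homogenate (in 0.3 M sucrose) as enzyme source; compounds diluted 10⁻²M to 10⁻⁹M in 0.05 M phosphate buffer with 0.15 μM clorgyline; preincubated 60 min at 37 °C, then 10 μM ¹⁴C-phenylethylamine added for 20 min more; stopped with citric acid; metabolites extracted into toluene/ethyl acetate, scintillation counted; activity as % of control, tranylcypromine blank.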

Test [11] concerns the target T3, Acetylcholinesterase. The test can be described thus: In vitro inhibitory concentration against purified Acetylcholinesterase of human erythrocytes; value ranges from 3.69-33.1.
Test [12] addresses T3, Acetylcholinesterase. The test can be described thus: In vitro inhibitory concentration against purified Acetylcholinesterase of human erythrocytes; value ranges from 26.2-5898.
Test [13] has as its target T4, Butyrylcholinesterase. The test can be described thus: In vitro inhibitory concentration against Butyrylcholinesterase of horse serum; value ranges from 0.28-0.30. In a few lines:
as §1

Test [14] concerns the target T2, Amine oxidase [flavin-containing] B. The test can be described thus: In vitro inhibitory concentration against Monoamine oxidase B of rat brain homogenates; value ranges from 75-200.
The target of test [15] is T3, Acetylcholinesterase.
Test [16] concerns the target T2, Amine oxidase [flavin-containing] B. The test can be described thus: In vitro inhibitory concentration against Monoamine oxidase B of rat brain homogenates; value ranges from 0.08-0.38. It is filed as tissue-based. In outline: as §2
In test [17] the target is T1, Amine oxidase [flavin-containing] A. As to the kind of experiment: In vitro inhibitory concentration against Monoamine oxidase A of rat brain homogenates; value ranges from 12.1-17.6. It is filed as tissue-based.
Test [18] concerns the target T4, Butyrylcholinesterase. The test can be described thus: In vitro inhibitory concentration against Butyrylcholinesterase of horse serum; value ranges from 1.19-8.56. In a few lines: as §1
The target of test [19] is T3, Acetylcholinesterase. The test can be described thus: In vitro inhibitory concentration against purified Acetylcholinesterase of human erythrocytes; value ranges from 13.6-27.3.
The target of test [20] is T1, Amine oxidase [flavin-containing] A. As to the kind of experiment: In vitro inhibitory concentration against Monoamine oxidase A of rat brain homogenates; value ranges from 1.8-2.5. It is filed as tissue-based.
Test [21] concerns the target T4, Butyrylcholinesterase. As to the kind of experiment: In vitro inhibitory concentration against Butyrylcholinesterase of horse serum; value ranges from 0.90-0.95. In a few lines: as §1
Test [22] deals with T3, Acetylcholinesterase. The test can be described thus: In vitro inhibitory concentration against purified Acetylcholinesterase of human erythrocytes; value ranges from 12.6-74.0.
The target in test [23] is T2, Amine oxidase [flavin-containing] B. As to the kind of experiment: In vitro inhibitory concentration against Monoamine oxidase B of rat brain homogenates; value ranges from 9.5-17.2.
Test [24] concerns the target T4, Butyrylcholinesterase. As to the kind of experiment: In vitro inhibitory concentration against Butyrylcholinesterase of horse serum; value ranges from 0.21-1.26. In outline: as §1
Test [25] has as its target T3, Acetylcholinesterase. The test can be described thus: In vitro inhibitory concentration against purified Acetylcholinesterase of human erythrocytes.
In test [26] the target is T1, Amine oxidase [flavin-containing] A. As to the kind of experiment: In vitro inhibitory concentration against Monoamine oxidase A of rat brain homogenates; value ranges from 2-8. Type of test: tissue-based.
Test [27] addresses T3, Acetylcholinesterase. As to the kind of experiment: In vitro inhibitory concentration against purified Acetylcholinesterase of human erythrocytes; value ranges from 7.5-19.5.
Test [28] concerns the target T2, Amine oxidase [flavin-containing] B. As to the kind of experiment: In vitro inhibitory concentration against Monoamine oxidase B of rat brain homogenates; value ranges from 30-230. It is filed as tissue-based.
Test [29] deals with T1, Amine oxidase [flavin-containing] A. As to the kind of experiment: In vitro inhibitory concentration against Monoamine oxidase A of rat brain homogenates; value ranges from 150-320. Type of test: tissue-based.
Test [30] shares this target. The test can be described thus: In vitro inhibitory concentration against Monoamine oxidase A of rat brain homogenates; value ranges from 370-520. It is filed as tissue-based.

T4 sequence (Q9N1N9 whole entry): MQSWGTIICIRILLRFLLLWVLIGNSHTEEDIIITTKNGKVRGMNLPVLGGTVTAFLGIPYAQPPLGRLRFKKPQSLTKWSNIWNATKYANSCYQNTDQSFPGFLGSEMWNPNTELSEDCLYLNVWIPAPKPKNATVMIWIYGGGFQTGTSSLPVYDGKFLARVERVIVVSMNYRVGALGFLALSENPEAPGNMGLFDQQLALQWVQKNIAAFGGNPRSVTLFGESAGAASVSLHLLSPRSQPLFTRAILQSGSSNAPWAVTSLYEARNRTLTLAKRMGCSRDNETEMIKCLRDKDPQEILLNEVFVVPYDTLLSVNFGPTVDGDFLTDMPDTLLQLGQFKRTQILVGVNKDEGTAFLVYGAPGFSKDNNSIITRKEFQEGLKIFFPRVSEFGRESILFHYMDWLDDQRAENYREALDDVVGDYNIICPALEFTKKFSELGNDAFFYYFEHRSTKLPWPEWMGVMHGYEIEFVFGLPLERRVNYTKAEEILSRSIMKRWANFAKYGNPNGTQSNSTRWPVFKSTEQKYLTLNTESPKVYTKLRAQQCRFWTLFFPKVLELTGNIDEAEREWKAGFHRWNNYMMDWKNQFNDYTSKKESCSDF
T3 sequence (P22303 whole entry): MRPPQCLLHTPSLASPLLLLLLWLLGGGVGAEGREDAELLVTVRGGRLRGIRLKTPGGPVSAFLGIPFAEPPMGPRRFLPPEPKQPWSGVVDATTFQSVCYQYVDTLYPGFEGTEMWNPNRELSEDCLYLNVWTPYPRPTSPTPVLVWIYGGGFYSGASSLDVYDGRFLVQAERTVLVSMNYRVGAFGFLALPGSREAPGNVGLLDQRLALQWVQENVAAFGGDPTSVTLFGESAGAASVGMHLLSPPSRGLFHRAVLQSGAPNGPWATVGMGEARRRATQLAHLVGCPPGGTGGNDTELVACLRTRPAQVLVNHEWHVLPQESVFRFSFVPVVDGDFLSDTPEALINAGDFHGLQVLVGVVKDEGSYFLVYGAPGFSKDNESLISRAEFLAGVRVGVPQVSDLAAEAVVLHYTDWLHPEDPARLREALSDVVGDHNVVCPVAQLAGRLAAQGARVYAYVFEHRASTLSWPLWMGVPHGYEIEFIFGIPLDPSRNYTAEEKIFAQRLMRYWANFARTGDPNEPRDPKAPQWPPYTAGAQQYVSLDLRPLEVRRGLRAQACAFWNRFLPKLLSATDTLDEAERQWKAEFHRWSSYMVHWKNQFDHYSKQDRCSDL

Broadly, the IC50 is the concentration at which inhibition is half-maximal. Low readings indicate higher potency, high ones lower potency. Turning to `C#CCN(C)C(C)Cc1cccc(O)c1` (stereo not given), the IC50 was determined as 8.9 µM in [1] and 4.8 µM in test [2].
As for `C#CCNCCc1cccc(O)c1`, the IC50 in test [3] was determined as 107 µM; in test [4], 67 µM.
`C#CCN(C)CCc1cccc(OC(=O)N(C)C)c1`: the IC50 was determined as 2.8 µM in test [5], 0.85 µM against Acetylcholinesterase [6] and 0.3 µM in test [7].
On to `C#CCN(C)C(C)Cc1cccc(OC(=O)N(C)C2CCCCC2)c1` (stereo not given), for which the IC50 amounted to 1.7 µM in test [8], 0.67 µM against Butyrylcholinesterase [9], 0.24 µM in test [10] and 8.67 µM at Acetylcholinesterase [11].
Regarding `C#CCNC1CCc2ccc(OC(=O)N(C)CC)cc2C1` (stereo not given), the IC50 worked out at 204 µM on Acetylcholinesterase [12], 0.29 µM at Butyrylcholinesterase [13] and 120 µM in test [14].
For the compound `CN(C)C(=O)Oc1ccc2c(c1)CC(N)CC2` (stereo not given), at Acetylcholinesterase [15], the half-inhibitory concentration (IC50) came out at 3.24 µM.
Turning to `C#CCNC(C)Cc1cccc(OC(=O)N(C)CCC)c1` (stereo not given), the IC50 in test [16] turned out to be 0.17 µM; in test [17] it was 14.6 µM; at Butyrylcholinesterase [18], 2.07 µM; at Acetylcholinesterase [19], 19.1 µM.
Take `C#CCNC(C)Cc1cccc(OC(=O)N(C)CC)c1` (stereo not given): the IC50 stood at 2.1 µM in test [20], 0.93 µM at Butyrylcholinesterase [21], 33.9 µM against Acetylcholinesterase [22] and 12.8 µM in test [23].
On to `C#CCN(C)[C@@H]1CCc2ccc(OC(=O)N(C)CC)cc21`, for which the values for the IC50 (against Butyrylcholinesterase [24]; against Acetylcholinesterase [25]; in test [26]) were 0.55 µM, 1200 µM and 4 µM, respectively.
As for `C#CCN[C@@H]1CCc2ccc(OC(=O)N(C)CCCC)cc21`, the IC50 against Acetylcholinesterase [27] was found to be 11.6 µM; in [28] it was 150 µM; in [29], 220 µM.
On to `C#CCN[C@H]1CCc2ccc(O)cc21`, for which, in test [30], the IC50 turned out to be 440 µM.
